Assay results as given in ChEMBL document CHEMBL1138744, “In vitro cytotoxic activities of 2-alkyl-4,6-diheteroalkyl-1,3,5-triazines: new molecules in anticancer research” (J Med Chem, 2004).
pIC50: −log10 of the molar value.

Legend:
Format in all cases: functional, cell-based
[1] = tested on: SR; experiment: Cytotoxic activity of compound towards human cancer cell line SR (leukemia)
Method in brief: (§1)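 Compounds first passed a one-dose primary assay on three cell lines, then were tested on a 60-line human tumour panel. Dose–response curves gave growth-inhibition values (IG50, μM). For each compound, only the most sensitive of the 60 lines was reported.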

[2] = tested on: C6; experiment: Cytotoxic activity of compound towards […] cell line after 48 hr of administration; details: Rattus norvegicus, C6, 48 h
[3] = tested on: HL-60; experiment: Cytotoxic activity of compound towards human HL60 cell line after 48 hr of administration; details: HL-60, 48 h
[4] = tested on: C6; experiment: Cytotoxic activity of compound towards […] cell line after 72 hr of administration; details: Rattus norvegicus, C6, 72 h
[5] = tested on: HL-60; experiment: Cytotoxic activity of compound towards human HL60 cell line after 72 hr of administration; details: HL-60, 72 h
[6] = tested on: L1210; experiment: Cytotoxic activity of compound towards human L1210 cell line after 72 hr of administration; details: Mus musculus, L1210, 72 h
[7] = tested on: L1210; experiment: Cytotoxic activity of compound towards human leukemia L1210 cell line after 48 hr of administration; details: Mus musculus, L1210, 48 h
[8] = tested on: HCT-116; experiment: Cytotoxic activity of compound towards human cancer cell line HCT116 (colon cancer); method in brief: as §1
[9] = Cytotoxic activity of compound towards human L1210 cell line after 72 hr of administration; a is No cytotoxic effect
[10] = tested on: L1210; experiment: Cytotoxic activity of compound towards […] cell line after 48 hr of administration; NE= No effect
[11] = tested on: LOX IMVI; experiment: Cytotoxic activity of compound towards human cancer cell line LOX IMVI (melanoma); method in brief: as §1
[12] = tested on: C6; experiment: Cytotoxic activity of compound towards […] cell line after 72 hr of administration; NE= No effect
[13] = tested on: L1210; experiment: Cytotoxic activity of compound towards human L1210 cell line after 72 hr of administration; NE= No effect
[14] = tested on: HL-60; experiment: Cytotoxic activity of compound towards human HL60 cell line after 48 hr of administration; NE= No effect
[15] = tested on: HL-60; experiment: Cytotoxic activity of compound towards human HL60 cell line after 72 hr of administration; NE= No effect
[16] = tested on: CAKI-1; experiment: Cytotoxic activity of compound towards human cancer cell line CAKI-1 (renal cancer); method in brief: as §1
[17] = tested on: HOP-62; experiment: Cytotoxic activity of compound towards human cancer cell line HOP-62 (lung cancer); method in brief: as §1
[18] = tested on: OVCAR-4; experiment: Cytotoxic activity of compound towards human cancer cell line OVCAR-4 (ovarian cancer); method in brief: as §1

Work on COc1ccc(Oc2nc(C#CC(C)(C)O)nc(Oc3ccc(OC)cc3)n2)cc1 yielded a pIC50 [1] of 6.20, a pIC50 [2] of under 2.00 and a pIC50 [3] of 4.77. It also gave a pIC50 [4] of under 2.00, a pIC50 [5] of 4.44 and a pIC50 [6] of 4.85. It also gave a pIC50 [7] of 4.96.

Work on COc1nc(C#CC2CCCCC2)nc(OC)n1 yielded a pIC50 [8] of 6.40.

COc1ccc(Oc2nc(Oc3ccc(OC)cc3)nc(Oc3ccc(OC)cc3)n2)cc1 showed a pIC50 [3] of 4.15 and a pIC50 [5] of 4.28.

In the case of COc1ccc(Nc2nc(C#CC(C)(C)C)nc(Nc3ccc(OC)cc3)n2)cc1, the pIC50 [2] was under 2.00, the pIC50 [3] was 3.23 and the IC50 [9] was “No effect”. For the same compound, the pIC50 [4] was under 2.00, the IC50 [10] was “Not Active” and the pIC50 [5] was 3.24.

Compound COc1nc(C#CCCCC#N)nc(OC)n1 has a GI50 [11] of 2.09 µM.

With CC(C)(C)C#Cc1nc(N2CCOCC2)nc(N2CCOCC2)n1 the pIC50 [2] was 2.18, the pIC50 [3] was 3.74 and the IC50 [12] was “Not Active”. For the same compound, the pIC50 [5] was 3.41, the pIC50 [6] was 3.92 and the pIC50 [7] was 3.74.

Work on COc1nc(C#CC(C)(C)O)nc(OC)n1 yielded a pIC50 [2] of 4.79, a pIC50 [3] of 4.80 and a pIC50 [4] of 4.82. It also gave a pIC50 [5] of 4.82, a pIC50 [6] of 4.89 and a pIC50 [7] of 4.85.

With CC(C)(C)C#Cc1nc(N(CCO)CCO)nc(N(CCO)CCO)n1 the pIC50 [2] was 2.47, the IC50 [13] was “Not Active” and the IC50 [10] was “Not Active”. For the same compound, the IC50 [14] was “Not Active”, the IC50 [12] was “Not Active” and the IC50 [15] was “Not Active”.

In the case of COc1nc(C#CC(C)(C)C)nc(OC)n1, the pIC50 [1] was 5.28, the pIC50 [2] was 4.78 and the pIC50 [3] was 5.15. The pIC50 [4] was 4.78, the pIC50 [5] was 5.15 and the pIC50 [6] was 5.04. For the same compound, the pIC50 [7] was 4.92.

With CC(C)c1nc(N2CCOCC2)nc(N2CCOCC2)n1 the pIC50 [2] was 3.85, the pIC50 [3] was 4.06 and the pIC50 [4] was 3.31. It also gave a pIC50 [5] of 3.70, a pIC50 [6] of 4.17 and a pIC50 [7] of 4.03.

Work on COc1nc(OC)nc(-c2cccc(F)c2)n1 yielded a pIC50 [16] of over 8.00.

For C1CN(c2nc(N3CCOCC3)nc(N3CCOCC3)n2)CCO1, the pIC50 [2] was 3.82, the pIC50 [3] was 3.89 and the pIC50 [4] was 3.54. For the same compound, the pIC50 [5] was 4.00, the pIC50 [6] was 3.96 and the pIC50 [7] was 3.82.

For COc1nc(OC)nc(OC)n1, the pIC50 [3] was 3.52 and the pIC50 [5] was 3.47.

Work on CCC(O)C#Cc1nc(OC)nc(OC)n1 (stereo not given) yielded a pIC50 [17] of 5.31.

Compound CC[C@H](C)Cc1nc(N2CCOCC2)nc(N2CCOCC2)n1 has a pIC50 [2] of 3.24, a pIC50 [3] of 3.66 and a pIC50 [4] of 3.62. The pIC50 [5] was 3.85, the pIC50 [6] was 4.24 and the pIC50 [7] was 3.85.

With COc1nc(C#CC2(O)CCCCC2)nc(OC)n1 the pIC50 [18] was 5.73.
